From ChEMBL document CHEMBL3525987, “Assessment of exposure of metabolites in preclinical species and humans at steady state from the single-dose radiolabeled absorption, distribution, metabolism, and excretion studies: a case study” (Drug Metab Dispos, 2012)

Key:
Conditions in all cases: in vivo
[1] = test system: Rattus norvegicus; test: Total drug recovery in bile duct-cannulated female Sprague-Dawley rat at 10 mg/kg, po administered as single dose via gavage measured 0 to 48 hrs by liquid scintillation counting; type: ADME, organism-based; set-up: dose 10 mg/kg, dosed compound name [14C]lixivaptan, route oral
[2] = test system: Rattus norvegicus; test: AUC(0 to infinity) as total radioactivity in female Sprague-Dawley rat plasma at 10 mg/kg, po administered as single dose via gavage […]; type: ADME, organism-based; set-up: time infinity, dose 10 mg/kg, dosed compound name [14C]lixivaptan, route oral
Method in brief: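 Jugular-cannulated Sprague-Dawley rats (5/gender) were fasted 18 h and gavaged once with 10 mg/kg [14C]lixivaptan suspended in water/pluronic F68. K2EDTA blood was taken at 0.25–168 h, with donor blood replaced from 1 h on. Total radioactivity was read by LSC (ng-equiv/ml) and parent by validated LC-MS/MS. Noncompartmental Cmax, log-linear kel and trapezoidal AUC followed.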

[3] = test system: Rattus norvegicus; test: AUC (0 to 24 hrs) in female Sprague-Dawley rat at 10 mg/kg, po administered as single dose via gavage; type: ADME, organism-based, Plasma; set-up: time < 24 hr, dose 10 mg/kg, dosed compound name [14C]lixivaptan, route oral
Method in brief: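 Sprague-Dawley rats (9/gender) were fasted 18 h and gavaged once with [14C]lixivaptan at 10 mg/kg (10 ml/kg), about 29.8 µCi/mg, suspended in deionized water with pluronic F68. Plasma came by cardiac puncture under isoflurane at 1, 8 and 24 h (3/gender/time) and was extracted twice with 2 volumes of acetonitrile. C18 radio-HPLC with a flow scintillation detector gave percent of plasma radioactivity per peak.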

[4] = Drug recovery in bile of bile duct-cannulated female Sprague-Dawley rat at 10 mg/kg, po administered as single dose via gavage measured 0 to 48 hrs by liquid scintillation counting; type: ADME, organism-based; set-up: dose 10 mg/kg, dosed compound name [14C]lixivaptan, route oral
Method in brief: (§1)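 Bile-duct cannulated SD rats (n=5) got single gavage of [14C]drug 10 mg/kg as pluronic F68/water suspension. Bile collected on wet ice at 0-4, 4-8, 8-24, 24-48 h; drinking water supplemented with bile salts and electrolytes. Duplicate aliquots counted by liquid scintillation; expressed as % of dose.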

[5] = Drug recovery in feces of male beagle dog at 10 mg/kg, po administered as single dose via gavage measured after 168 hrs by liquid scintillation counting; type: ADME, organism-based, Canis lupus familiaris; set-up: dose 10 mg/kg, dosed compound name [14C]lixivaptan, route oral
Method in brief: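 Four male beagles got 10 mg/kg (2 ml/kg) [14C]drug suspension (5.0 mg/ml, pluronic F68/water, 1.04 µCi/mg) by gavage. Urine and feces collected over dry ice at 0-8, 8-24 h, then every 24 h to 7 days; urine by LSC, fecal homogenates combusted then LSC; cage wash/debris included; % of dose.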

[6] = test system: Rattus norvegicus; test: Drug recovery in cage wash/debris of male Sprague-Dawley rat at 10 mg/kg, po administered as single dose via gavage measured after 168 hrs by liquid scintillation counting; type: ADME, organism-based; set-up: dose 10 mg/kg, dosed compound name [14C]lixivaptan, route oral
Method in brief: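 Intact SD rats (3/gender) dosed by gavage with [14C]drug 10 mg/kg (10 ml/kg, pluronic F68/water), housed in metabolism cages; urine and feces at 0-8, 8-24 h, then every 24 h to 7 days. Urine counted by LSC; feces homogenized 20% w/w in water, combusted, trapped CO2 counted; cage wash/debris included; % of dose.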

[7] = Drug recovery in bile of bile duct-cannulated male Sprague-Dawley rat at 10 mg/kg, po administered as single dose via gavage measured from 0 to 48 hrs by liquid scintillation counting; type: ADME, organism-based; set-up: dose 10 mg/kg, dosed compound name [14C]lixivaptan, route oral; method in brief: as §1

**Q.** Which Radiolabel recovery [1] does the source give for `Cc1ccc(F)cc1[14C](=O)Nc1ccc(C(=O)N2Cc3cccn3Cc3ccccc32)c(Cl)c1` here?
**A.** Its Radiolabel recovery is 70.5%.

**Q.** What about the AUC [2] of the same compound?
**A.** The AUC was 37200 ng.Eq.hr/ml.

**Q.** What about the AUC [3] of the same compound?
**A.** The AUC was 5580 ng.Eq.hr/ml.

**Q.** What about the Radiolabel recovery [4] of the same compound?
**A.** The Radiolabel recovery was 70.5%.

**Q.** What about the Radiolabel recovery [5] of the same compound?
**A.** Its Radiolabel recovery is 83.1%.

**Q.** And the Radiolabel recovery [6]?
**A.** The Radiolabel recovery was 2.2%.

**Q.** And the Radiolabel recovery [7]?
**A.** The Radiolabel recovery was 65.4%.
